According to ChEMBL document CHEMBL3856229, “Hybrid Antibiotic Overcomes Resistance in P. aeruginosa by Enhancing Outer Membrane Penetration and Reducing Efflux” (J Med Chem, 2016):
pIC50: −log10 of the molar value. Activity calls are given as the source filed them. The rule behind the calls is not given here.

Columns and labels:
[1] = Inhibition of Pseudomonas aeruginosa DNA gyrase A assessed as inhibition of DNA supercoiling using PBR322 DNA as substrate after 30 mins by SYBR Gold staining based agarose gel electrophoresis
[2] = system: Staphylococcus epidermidis; experiment: Antibacterial activity against methicillin-resistant Staphylococcus epidermidis isolate CAN-ICU 61589 after 24 hrs by microtitre broth dilution method; assay type: functional; details: isolate CAN-ICU 61589, 24 h
Staphylococcus aureus = experiment: Antibacterial activity against Staphylococcus aureus ATCC 29213 after 24 hrs by microtitre broth dilution method; assay type: functional; details: ATCC 29213, 24 h
Pseudomonas aeruginosa [3] = experiment: Potentiation of ciprofloxacin induced antibacterial activity against multidrug/extremely drug-resistant Pseudomonas aeruginosa isolate PA262-101856 assessed as ciprofloxacin MIC at <= […] ug/ml (reference value: […] to […] ug/ml); assay type: functional
Escherichia coli [4] = experiment: Antibacterial activity against fluoroquinolone resistant Escherichia coli isolate N-10-1631 harboring beta-lactamase CTX-M-15/OXA-1; assay type: functional
Escherichia coli [5] = experiment: Antibacterial activity against Escherichia coli ATCC 25922 after 24 hrs by microtitre broth dilution method; assay type: functional; details: ATCC 25922, 24 h
Klebsiella pneumoniae = experiment: Antibacterial activity against Klebsiella pneumoniae ATCC 13883 after 24 hrs by microtitre broth dilution method; assay type: functional; details: ATCC 13883, 24 h
[6] = Inhibition of circular DNA translation in Escherichia coli S30 extract after 60 mins by luciferase reporter gene assay
How it was run: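 Translation was run in an E. coli S30 extract with a luciferase read-out. Luminescence is expressed as a percentage of the no-antibiotic control, taken as 100%.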

Pseudomonas aeruginosa [7] = experiment: Antibacterial activity against Pseudomonas aeruginosa PAO1 assessed as fractional inhibitory concentration index after 18 hrs in presence of rifampicin by checkerboard method; assay type: functional
How it was run: (§1)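 Checkerboard combinations of the hybrid with each partner antibiotic were tested against P. aeruginosa PAO1. Interaction is expressed as the fractional inhibitory concentration (FIC) index: ≤0.5 means synergy, 1–2 no interaction, ≥4 antagonism.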

Pseudomonas aeruginosa [8] = experiment: Antimicrobial activity against Pseudomonas aeruginosa PAO1 assessed as cell membrane blebbing at 8 ug/ml after 3 to 4 hrs by uranyl acetate staining based transmission electron microscopy; assay type: functional
How it was run: (§2)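 PAO1 in Mueller-Hinton broth was exposed to 8 µg/mL at 37 °C (3 h in the legend, 4 h in the text). Untreated cells were the reference. Morphology was imaged by transmission electron microscopy at 75 kV.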

Pseudomonas aeruginosa [9] = experiment: Antibacterial activity against pandrug-resistant Pseudomonas aeruginosa isolate 91433 in presence of <= 4 ug/ml of ciprofloxacin (reference value: 8 ug/ml); assay type: functional
[10] = Toxicity in Galleria mellonella upto 96 hrs
How it was run: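 Tolerability test in Galleria mellonella larvae, injected with doses up to a maximum of 600 mg/kg.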

Escherichia coli [11] = experiment: Antibacterial activity against fluoroquinolone resistant Escherichia coli isolate 90789 harboring beta-lactamase KPC-3/TEM-1; assay type: functional
[12] = Cytotoxicity against human JIMT1 cells assessed as reduction in cell viability after 48 hrs by MTS assay; assay type: toxicity, cell-based, JIMT-1
Pseudomonas aeruginosa [13] = experiment: Potentiation of moxifloxacin induced antibacterial activity against multidrug/extremely drug-resistant Pseudomonas aeruginosa isolate PA260-97103 assessed as moxifloxacin MIC at <= […] ug/ml (reference value: […] to […] ug/ml); assay type: functional
[14] = Cytotoxicity against human DU145 cells assessed as reduction in cell viability after 48 hrs by MTS assay; assay type: toxicity, cell-based, DU-145
Pseudomonas aeruginosa [15] = experiment: Potentiation of moxifloxacin induced antibacterial activity against pandrug-resistant Pseudomonas aeruginosa isolate 91433 assessed as moxifloxacin MIC at <= […] ug/ml (reference value: 8 to […] ug/ml); assay type: functional
Escherichia coli [16] = experiment: Antibacterial activity against fluoroquinolone resistant Escherichia coli isolate ECMH01 harboring beta-lactamase NDM-1; assay type: functional
Pseudomonas aeruginosa [17] = experiment: Antimotility activity against Pseudomonas aeruginosa PAO1 assessed as reduction in flagellum-dependent swimming motility after 20 hrs; assay type: functional
How it was run: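 Swim plates (0.3% agar, dried and set for 60 min) were inoculated with PAO1 at OD600 1.0, with or without 0.25 µg/mL test agent. Plates were imaged after 20 h at 37 °C.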

Pseudomonas aeruginosa [18] = experiment: Antibacterial activity against multidrug-resistant/tobramycin-susceptible Pseudomonas aeruginosa isolate 92014; assay type: functional
[19] = Hemolytic activity in human erythrocytes at 1000 microg/ml after 30 mins by spectrometry; assay type: ADME, cell-based, Erythrocyte; details: read-out: Activity
Escherichia coli [20] = experiment: Antibacterial activity against fluoroquinolone resistant Escherichia coli isolate 80083 harboring beta-lactamase CTX-M-15/OXA-1; assay type: functional
Escherichia coli [21] = experiment: Antibacterial activity against fluoroquinolone resistant Escherichia coli isolate 92969 harboring beta-lactamase CTX-M-15/OXA-1; assay type: functional
Pseudomonas aeruginosa [22] = experiment: Antimicrobial activity against Pseudomonas aeruginosa PAO1 assessed as outer membrane damage at 8 ug/ml after 3 to 4 hrs by uranyl acetate staining based transmission electron microscopy; assay type: functional; how it was run: as §2
Pseudomonas aeruginosa [23] = experiment: Antibacterial activity against multidrug-resistant/tobramycin-susceptible Pseudomonas aeruginosa isolate 86052; assay type: functional
Escherichia coli [24] = experiment: Antibacterial activity against amikacin-resistant Escherichia coli isolate CAN-ICU 63074 after 24 hrs by microtitre broth dilution method; assay type: functional; details: isolate CAN-ICU 63074, 24 h
Pseudomonas aeruginosa [25] = experiment: Potentiation of ciprofloxacin induced antibacterial activity against multidrug/extremely drug-resistant Pseudomonas aeruginosa isolate PA264-104354 assessed as ciprofloxacin MIC at <= […] ug/ml (reference value: […] to […] ug/ml); assay type: functional
Pseudomonas aeruginosa [26] = experiment: Antimicrobial activity against Pseudomonas aeruginosa PAO200; assay type: functional
How it was run: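 MIC (µg/mL) determined in PAO200, a PAO1-derived MexAB-OprM deletion strain used to assess efflux effects.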

Pseudomonas aeruginosa [27] = experiment: Potentiation of ciprofloxacin induced antibacterial activity against pandrug-resistant Pseudomonas aeruginosa isolate 91433 assessed as ciprofloxacin MIC at <= […] ug/ml (reference value: 4 to 8 ug/ml); assay type: functional
Pseudomonas aeruginosa [28] = experiment: Antibacterial activity against multidrug-resistant/tobramycin-susceptible Pseudomonas aeruginosa isolate 84745; assay type: functional
Pseudomonas aeruginosa [29] = experiment: Antibacterial activity against extremely drug-resistant Pseudomonas aeruginosa isolate 104354 infected in Galleria mellonella assessed as larvae survival administered as single dose measured after 24 to 96 hrs; assay type: functional
How it was run: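 Galleria mellonella larvae were infected with 10^6 CFU of XDR P. aeruginosa #104354, resistant to all antipseudomonal classes except colistin. A single injected drug dose was given 2 h post-infection: 50 mg/kg with survival read at 24 h, or 75 mg/kg with survival read at 96 h. Controls were infected untreated larvae and PBS-injected larvae. Two independent experiments of 15 larvae each (n = 30).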

Pseudomonas aeruginosa [30] = experiment: Antibacterial activity against Pseudomonas aeruginosa PAO1 assessed as fractional inhibitory concentration index after 18 hrs in presence of novobiocin by checkerboard method; assay type: functional; how it was run: as §1
Pseudomonas aeruginosa [31] = experiment: Antibacterial activity against Pseudomonas aeruginosa PAO1; assay type: functional
Streptococcus pneumoniae = experiment: Antibacterial activity against Streptococcus pneumoniae ATCC 49619 after 24 hrs by microtitre broth dilution method; assay type: functional; details: ATCC 49619, 24 h
Escherichia coli [32] = experiment: Antibacterial activity against fluoroquinolone resistant Escherichia coli isolate 88273 harboring beta-lactamase CTX-M-15/TEM-1/OXA-1; assay type: functional
Pseudomonas aeruginosa [33] = experiment: Antibacterial activity against Pseudomonas aeruginosa PAO1 assessed as fractional inhibitory concentration index after 18 hrs in presence of tobramycin by checkerboard method; assay type: functional; how it was run: as §1

Q: With COc1c(N2C[C@@H]3CCCN(CCCCCCCCCCCCO[C@@H]4[C@@H](O[C@H]5O[C@H](CO)[C@@H](O)[C@H](N)[C@H]5O)[C@H](N)C[C@H](N)[C@H]4O[C@H]4O[C@H](CN)[C@@H](O)C[C@H]4N)[C@@H]3C2)c(F)cc2c(=O)c(C(=O)O)cn(C3CC3)c12.Cl.Cl.Cl.Cl.Cl as the compound, how does the pIC50 [1] read?
A: Its pIC50 is 4.26.

Q: What about the MIC [2] of the same compound?
A: Its MIC is 16 µg/mL.

Q: And the MIC (Staphylococcus aureus)?
A: The MIC was 1 µg/mL.

Q: And the MIC (Pseudomonas aeruginosa [3])?
A: Its MIC is 1 µg/mL.

Q: And the MIC (Escherichia coli [4])?
A: Its MIC is ≥ 64 µg/mL.

Q: And the MIC (Escherichia coli [5])?
A: The MIC was 0.5 µg/mL.

Q: What about the MIC (Klebsiella pneumoniae) of the same compound?
A: The MIC was 1 µg/mL.

Q: What about the pIC50 [6] of the same compound?
A: The pIC50 was 5.33.

Q: What about the “fractional inhibitory concentration index (FICI)” value (Pseudomonas aeruginosa [7]) of the same compound?
A: Its value is 0.15.

Q: And the Activity (Pseudomonas aeruginosa [8])?
A: Its Activity is “Active”.

Q: What about the MIC (Pseudomonas aeruginosa [9]) of the same compound?
A: The MIC was < 1 µg/mL.

Q: And the MTD at 96 h [10]?
A: The MTD at 96 h was 600 mg/kg.

Q: What about the MIC (Escherichia coli [11]) of the same compound?
A: The MIC was ≥ 64 µg/mL.

Q: What about the CC50 at 48 h [12] of the same compound?
A: Its CC50 at 48 h is > 30 µM.

Q: What about the MIC (Pseudomonas aeruginosa [13]) of the same compound?
A: Its MIC is 1 µg/mL.

Q: What about the CC50 at 48 h [14] of the same compound?
A: Its CC50 at 48 h is > 30 µM.

Q: And the MIC (Pseudomonas aeruginosa [15])?
A: The MIC was 0.12 µg/mL.

Q: What about the MIC (Escherichia coli [16]) of the same compound?
A: Its MIC is ≥ 64 µg/mL.

Q: What about the Activity (Pseudomonas aeruginosa [17]) of the same compound?
A: Its Activity is “Dose-dependent effect”.

Q: What about the MIC (Pseudomonas aeruginosa [18]) of the same compound?
A: Its MIC is 4 µg/mL.

Q: And the hemolysis at 0.5 h, 1000 microg/ml [19]?
A: Its hemolysis at 0.5 h, 1000 microg/ml is < 2.5%.

Q: What about the MIC (Escherichia coli [20]) of the same compound?
A: The MIC was ≥ 64 µg/mL.

Q: And the MIC (Escherichia coli [21])?
A: The MIC was ≥ 64 µg/mL.

Q: And the Activity (Pseudomonas aeruginosa [22])?
A: Its Activity is “Active”.

Q: And the MIC (Pseudomonas aeruginosa [23])?
A: Its MIC is 2 µg/mL.

Q: What about the MIC (Escherichia coli [24]) of the same compound?
A: The MIC was 4 µg/mL.

Q: And the MIC (Pseudomonas aeruginosa [25])?
A: The MIC was 1 µg/mL.

Q: And the MIC (Pseudomonas aeruginosa [26])?
A: Its MIC is 4 µg/mL.

Q: And the MIC (Pseudomonas aeruginosa [27])?
A: Its MIC is 0.25 µg/mL.

Q: And the MIC (Pseudomonas aeruginosa [28])?
A: Its MIC is 8 µg/mL.

Q: What about the Activity (Pseudomonas aeruginosa [29]) of the same compound?
A: The Activity was “Dose-dependent effect”.

Q: And the “fractional inhibitory concentration index (FICI)” value (Pseudomonas aeruginosa [30])?
A: Its value is 0.12.

Q: And the MIC (Pseudomonas aeruginosa [31])?
A: Its MIC is 4 µg/mL.

Q: And the MIC (Streptococcus pneumoniae)?
A: Its MIC is 1 µg/mL.

Q: What about the MIC (Escherichia coli [32]) of the same compound?
A: Its MIC is ≥ 64 µg/mL.

Q: And the “fractional inhibitory concentration index (FICI)” value (Pseudomonas aeruginosa [33])?
A: The value was >2.
